Drawing on PubChem BioAssay AID540320 (Southern Research Specialized Biocontainment Screening …, 2011), this text covers log virus titer change for 15 molecules.

Calls of active or inactive are those of the source.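 How the source made its calls: active means progeny virus titer drops over tenfold versus the untreated infected control, meaning log virus titer change below -1; inactive means the rest.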

This experiment concerns HEp-2 cells, RSV plaque reduction, virus titer. As to the kind of experiment: antiviral reduction of RSV infectious yield – plaque reduction, HEp-2 cells, set 3, orthogonal assay for RSV antiviral project (AID 540320). The conditions noted are these: at 10 µM; stronger effect = lower value. In short, it runs like this:
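System: HEp-2 cells infected with RSV Long strain / Reagent: RSV Long, MOI 0.1 / Doses: single dose, 0.5% DMSO / Schedule: 2 h infection, 48 h compound exposure at 37 °C / Measured by: plaque assay on fresh HEp-2, PFA fixation, neutral red staining / Read-out basis: supernatant virus titer / Controls: Ribavirin 35 µM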
`COCCCNC(=O)c1ccc(Cn2c(=O)c3ccccc3n(Cc3ccc(OC)cc3)c2=O)cc1`: the log virus titer change was -2.72.

Take `Cc1cc(NC(=O)[C@@H]2CCCN2S(=O)(=O)c2cccc3cccnc23)n(C(C)(C)C)n1`: the log virus titer change is -0.71 (inactive).

Turning to `Cc1ccc(Cn2c(=O)n(Cc3ccc(C(=O)Nc4cc(C)nc5ccccc45)cc3)c(=O)c3ccccc32)cc1`, the log virus titer change was -0.61 (inactive).

Take `COCCCNC(=O)c1ccc(Cn2c(=O)c3ccc(Br)cc3n(Cc3ccc(C)cc3)c2=O)cc1`: the log virus titer change was -0.31 (inactive).

Consider `Cc1ccc(Cn2c(=O)n(Cc3ccc(C(=O)Nc4ccncc4)cc3)c(=O)c3ccccc32)cc1`, for which the log virus titer change was -3.25.

Take `COCCCNC(=O)c1ccc(Cn2c(=O)c3ccccc3n(Cc3ccc4nonc4c3)c2=O)cc1`: the log virus titer change is -2.05.

Turning to `COCCCNC(=O)c1ccc(Cn2c(=O)c3ccccc3n(Cc3ccc(Cl)cc3)c2=O)cc1`, the log virus titer change was -3.12.

As for `COCCCNC(=O)c1ccc(Cn2c(=O)c3ccccc3n(Cc3ccc(C(F)(F)F)cc3)c2=O)cc1`, the log virus titer change was -2.66.

Regarding `COCCCNC(=O)c1ccc(Cn2c(=O)c3ccccc3n(Cc3ccc([N+](=O)[O-])cc3)c2=O)cc1`, the log virus titer change is -4.94.

Turning to `Cc1ccc(F)cc1NC(=O)[C@@H]1CCCN1S(=O)(=O)c1cccc2cccnc12`, the log virus titer change is -0.33 (inactive).

Turning to `Cc1ccc(Cn2c(=O)n(Cc3ccc(C(=O)Nc4nccs4)cc3)c(=O)c3ccccc32)cc1`, the log virus titer change was -0.01 (inactive).

In the case of `COCCCNC(=O)c1ccc(Cn2c(=O)c3ccccc3n(Cc3ccc(Br)cc3)c2=O)cc1`, the log virus titer change was -4.51.

Turning to `Cc1cccc(NC(=O)[C@@H]2CCCN2S(=O)(=O)c2cccc3cccnc23)c1C`, the log virus titer change was -0.39 (inactive).

Take `COCCCNC(=O)c1ccc(Cn2c(=O)c3ccccc3n(Cc3ccc(C)c(C(F)(F)F)c3)c2=O)cc1`: the log virus titer change is -2.37.

As for `Cc1ccc(Cn2c(=O)n(Cc3ccc(C(=O)NC(C)(C)C)cc3)c(=O)c3ccccc32)cc1`, the log virus titer change is -5.38.
